Measured values published in ChEMBL document CHEMBL4265954, “Discovery of potent liver-selective stearoyl-CoA desaturase-1 (SCD1) inhibitors, thiazole-4-acetic acid derivatives, for the treatment of diabetes, hepatic steatosis, and obesity” (Eur J Med Chem, 2018).
Values after ≈ are worked out from the molar mass of the structure shown.

How the values were obtained:
[1] = Solubility of the compound in PBS at pH 7.2; type: physicochemical
Mus musculus [2] = experiment: Ex vivo inhibition of SCD1 in C57BL/6J mouse eyelid assessed as residual activity at 1 mg/kg, po treated for 6 hrs followed by incubation with [14C]stearoyl-CoA substrate for 30 mins by TLC assay relative to control; type: organism-based
Method in brief: (§1)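 Male 6-week-old C57BL/6J mice dosed orally as a suspension in 0.5% methylcellulose. Liver or eyelid was taken 6 or 24 h later and homogenized in 100 mM Tris-HCl pH 7.4 with 0.25 M sucrose. S9 was obtained at 10,000 × g, 4 °C. S9 was incubated with [14C]stearoyl-CoA, NADH, MgCl2 and cytochrome b5 at room temperature, 10 min for liver and 30 min for eyelid. Lipids were saponified and run on AgNO3 TLC to quantify stearate and oleate. Result is % of vehicle control.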

Mus musculus [3] = experiment: Ex vivo inhibition of SCD1 in C57BL/6J mouse liver assessed as residual activity at 10 mg/kg, po treated for 24 hrs followed by incubation with [14C]stearoyl-CoA substrate for 10 mins by TLC assay relative to control; type: functional; method in brief: as §1
Acyl-CoA desaturase 1 = target: T1, Acyl-CoA desaturase 1 (Rattus norvegicus, UniProt P07308); experiment: Inhibition of rat liver microsome SCD assessed as reduction in [3H]H2O production using stearoyl [9,10-3H]CoA as substrate in presence of NADH incubated for 30 mins by scintillation counting method; type: microsomes
T1 sequence (P07308 whole entry): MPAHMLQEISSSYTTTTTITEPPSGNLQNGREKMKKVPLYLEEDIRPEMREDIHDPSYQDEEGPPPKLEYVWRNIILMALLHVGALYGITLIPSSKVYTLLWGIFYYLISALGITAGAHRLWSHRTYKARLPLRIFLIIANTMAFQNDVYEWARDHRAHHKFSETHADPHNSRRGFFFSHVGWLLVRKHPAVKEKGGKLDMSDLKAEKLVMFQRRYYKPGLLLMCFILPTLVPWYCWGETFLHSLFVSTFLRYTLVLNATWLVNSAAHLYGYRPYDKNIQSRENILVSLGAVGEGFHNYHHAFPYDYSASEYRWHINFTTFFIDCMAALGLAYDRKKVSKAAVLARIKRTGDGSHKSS
Method in brief: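 Desaturation of [9,10-3H]stearoyl-CoA measured as released [3H]H2O. Water was separated from charcoal-adsorbed substrate by filtration and counted by scintillation. Remaining activity = (compound − background)/(control − background). DMSO wells served as control and pre-stopped wells as background. IC50 was interpolated from the two points bracketing 50%.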

Cytochrome P450 1A2 = target: T2, Cytochrome P450 1A2 (Homo sapiens, UniProt P05177); experiment: Inhibition of CYP1A2 (unknown origin); type: ADME
T2 sequence (P05177 whole entry): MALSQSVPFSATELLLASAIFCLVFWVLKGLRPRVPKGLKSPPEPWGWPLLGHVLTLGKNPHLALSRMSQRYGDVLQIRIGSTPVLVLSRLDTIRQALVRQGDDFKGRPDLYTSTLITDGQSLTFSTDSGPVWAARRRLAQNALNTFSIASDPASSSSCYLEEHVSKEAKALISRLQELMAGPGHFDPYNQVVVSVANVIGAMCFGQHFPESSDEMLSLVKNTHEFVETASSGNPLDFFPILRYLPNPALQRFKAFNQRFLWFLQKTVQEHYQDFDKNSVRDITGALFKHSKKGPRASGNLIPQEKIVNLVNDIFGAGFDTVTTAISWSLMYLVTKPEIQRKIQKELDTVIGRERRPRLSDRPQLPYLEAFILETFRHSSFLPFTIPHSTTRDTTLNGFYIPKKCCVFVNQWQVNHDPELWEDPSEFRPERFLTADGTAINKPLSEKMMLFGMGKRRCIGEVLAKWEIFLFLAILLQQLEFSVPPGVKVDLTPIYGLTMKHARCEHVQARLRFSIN

[4] = Cmax in Sprague-Dawley rat at 10 mg/kg, po; type: ADME, organism-based; set-up: dose 10 mg/kg, route oral; conditions: in vivo
Method in brief: (§2)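 Two male Sprague-Dawley rats per route, 10 mg/kg po and 1 mg/kg iv. Cmax, tmax, terminal-phase half-life and AUC0-inf were taken from plasma concentration–time curves. Bioavailability was derived from the po and iv data.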

[5] = Oral bioavailability in Sprague-Dawley rat at 10 mg/kg; type: ADME, organism-based; conditions: in vivo; method in brief: as §2
[6] = Tmax in C57BL/6J mouse at 10 mg/kg, po; type: ADME, organism-based; conditions: in vivo
Method in brief: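 Two male C57BL/6J mice per route, 10 mg/kg po and 1 mg/kg iv. Plasma concentration–time profiles gave Cmax, tmax, terminal half-life and AUC0-inf. Bioavailability was derived from the po and iv data.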

[7] = Metabolic stability in mouse liver S9 fraction after 1 hr; type: ADME, subcellular; conditions: read-out: Stability
[8] = Metabolic stability in rat liver S9 fraction after 1 hr; type: ADME, subcellular; conditions: read-out: Stability
Rattus norvegicus [9] = experiment: Ex vivo inhibition of SCD1 in high sucrose diet Sprague-Dawley rat epididymal adipose tissue treated orally for 6 hrs followed by incubation with [14C]stearoyl-CoA substrate for 10 mins by TLC assay; type: organism-based; conditions: po
Method in brief: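 Sprague-Dawley rats on a high sucrose diet, given oral 1 or 10 mg/kg. Liver, epididymal adipose and eyelid were taken 6 h later and homogenized. S9 SCD activity was measured by [14C]stearoyl-CoA conversion to oleate and quantified by AgNO3 TLC imaging. Result is % remaining activity versus control, mean ± SD, n=3.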

[10] = Plasma concentration in high sucrose diet Sprague-Dawley rat at 10 mg/kg, po treated after 6 hrs; type: ADME, organism-based
Method in brief: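 Sprague-Dawley rats on a high sucrose diet, given a single oral 10 mg/kg dose. Plasma, liver and eyelid drug concentrations were measured 6 h later, n=3. Liver/eyelid ratio was taken from the tissue concentrations.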

Rattus norvegicus [11] = experiment: Anti-hepatic steatosis activity in high sucrose very low fat diet fed Sprague-Dawley rat assessed as reduction in triglyceride level in liver administered orally once daily for 8 days and measured on day 8 post last dose; type: functional, organism-based
Method in brief: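 SD rats kept on a high sucrose very low fat diet, dosed orally at 1 or 10 mg/kg once daily for 8 days. On day 8, liver slices were homogenized in methanol and extracted with methanol/chloroform. The supernatant was dried under N2 and redissolved in 2-propanol. Triglyceride was read on an automatic analyzer and expressed as mg/g tissue.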

Rattus norvegicus [12] = experiment: Toxicity in Sprague-Dawley rat assessed as loss of fur at 1000 mg/kg, po once daily for 2 weeks measured from day 9 of administeration; type: organism-based; conditions: in vivo, 336 h
Method in brief: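 Male Sprague Dawley rats, 6 weeks old (5 per group), were dosed orally once daily for 2 weeks at 100 or 1000 mg/kg as a suspension in 0.5% methylcellulose; controls received vehicle. Readouts: clinical observations, body weight, food consumption, ophthalmoscopy in week 2, and terminal necropsy, hematology, clinical chemistry, organ weights and histopathology. Plasma levels were measured 24 h post-dose on days 1, 5 and 10.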

Work on `CCCCc1ccccc1NCc1ccc(C(=O)Nc2nc(CC(=O)O)cs2)s1` yielded a solubility [1] of 82 µM (≈ 35.2 µg/mL), an Activity (Mus musculus [2]) of 97% and an Activity (Mus musculus [3]) of 11%. The IC50 (Acyl-CoA desaturase 1) was 6.5 nM, the IC50 (Cytochrome P450 1A2) was > 50000 nM and the Cmax [4] was 8 µM. For the same molecule, the bioavailability [5] was 16%, the Tmax [6] was 1 h and the remaining at 1 h [7] was 90%. For the same molecule, the remaining at 1 h [8] was 87%, the “inhibition (INH)” value (Rattus norvegicus [9]) was “Dose-dependent effect” and the concentration at 6 h [10] was 0.552 µM. The Activity (Rattus norvegicus [11]) was “Dose-dependent effect” and the Activity (Rattus norvegicus [12]) was “Toxic”.
